Laboratory results as given in ChEMBL document CHEMBL1123768, “Synthesis and characterization of all four isomers of the muscarinic agonist 2'-methylspiro[1-azabicyclo[2.2.2]octane-3,4'-[1,3]dioxolane]” (J Med Chem, 1987).
pEC50: −log10 of the molar value.

Tests used:
Cavia porcellus [1] = species on record: Cavia porcellus; test: Functional efficacy compared to 1 uM muscarine and the maximum response to carbachol in guinea pig ileum
Outline: (§1)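 Agonist-evoked contractions were recorded and concentration–response curves built. EC50 is the concentration giving 50% of that tissue's own maximum, reported as −log EC50 (M).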

Cavia porcellus [2] = species on record: Cavia porcellus; test: Functional efficacy compared to 1 uM muscarine and the maximum response to carbachol in guinea pig isolated atria
Rattus norvegicus [3] = species on record: Rattus norvegicus; test: Determined for Functional efficacy compared to 1 uM muscarine in superior cervical ganglion
Outline: (§2)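 Potentials were recorded by grease-gap between the ganglion body and the internal carotid nerve. Semicumulative concentration–response curves used 1-min agonist superfusions every 10 min. Potency is given as −log EC50 (M). Efficacy is the ratio to the maximum response to 1 µM (±)-muscarine chloride.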

Cavia porcellus [4] = species on record: Cavia porcellus; test: (§3) Determined for potency (muscarinic agonistic activity) expressed in guinea pig isolated atria in vitro; assay type: functional
[5] = (§4) Determined for potency (muscarinic agonistic activity) expressed in superior cervical ganglion in vitro; assay type: functional, tissue-based, Rattus norvegicus; outline: as §2
Cavia porcellus [6] = species on record: Cavia porcellus; test: (§5) Determined for potency (muscarinic agonistic activity) expressed in guinea pig ileum in vitro; assay type: functional; outline: as §1
Cavia porcellus [7] = species on record: Cavia porcellus; test: as §5; details: read-out: Log EC50 (converted)
Cavia porcellus [8] = species on record: Cavia porcellus; test: as §3; details: read-out: Log EC50 (converted)
Rattus norvegicus [9] = species on record: Rattus norvegicus; test: as §4; assay type: functional; details: for pEC50: Rattus norvegicus, Superior cervical ganglion; outline: as §2
[10] = biological target: T1, Muscarinic acetylcholine receptor M2 (Rattus norvegicus) (UniProt P10980)
T1 sequence (whole entry): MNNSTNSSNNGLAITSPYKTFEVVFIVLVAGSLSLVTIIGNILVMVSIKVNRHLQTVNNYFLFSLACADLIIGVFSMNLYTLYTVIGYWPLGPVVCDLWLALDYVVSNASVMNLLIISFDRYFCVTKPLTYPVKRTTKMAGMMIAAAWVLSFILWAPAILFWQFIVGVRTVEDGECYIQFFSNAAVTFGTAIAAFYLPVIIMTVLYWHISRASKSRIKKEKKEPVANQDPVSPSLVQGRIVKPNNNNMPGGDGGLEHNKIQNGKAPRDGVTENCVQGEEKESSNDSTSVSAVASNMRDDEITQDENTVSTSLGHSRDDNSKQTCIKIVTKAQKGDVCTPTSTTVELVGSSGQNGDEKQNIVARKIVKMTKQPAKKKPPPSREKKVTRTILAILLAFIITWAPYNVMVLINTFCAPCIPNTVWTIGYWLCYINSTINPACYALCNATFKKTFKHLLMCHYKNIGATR

[11] = biological target: T2, Muscarinic acetylcholine receptor M1 (Rattus norvegicus) (UniProt P08482)
T2 sequence (whole entry): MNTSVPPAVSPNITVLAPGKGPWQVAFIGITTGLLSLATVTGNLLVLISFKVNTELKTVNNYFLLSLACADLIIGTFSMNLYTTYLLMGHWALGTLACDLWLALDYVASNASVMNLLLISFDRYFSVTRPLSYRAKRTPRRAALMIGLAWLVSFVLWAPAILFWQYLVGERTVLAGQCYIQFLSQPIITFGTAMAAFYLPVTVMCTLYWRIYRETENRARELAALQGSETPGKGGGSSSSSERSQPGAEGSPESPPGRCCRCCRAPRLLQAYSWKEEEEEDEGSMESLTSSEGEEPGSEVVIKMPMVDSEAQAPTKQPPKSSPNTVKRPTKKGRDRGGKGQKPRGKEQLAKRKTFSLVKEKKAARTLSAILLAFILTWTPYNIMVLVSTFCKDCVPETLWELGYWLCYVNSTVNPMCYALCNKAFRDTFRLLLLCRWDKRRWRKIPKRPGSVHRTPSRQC

[12] = biological target: T2, Muscarinic acetylcholine receptor M1 (Rattus norvegicus); remark: listed apart in the source
[13] = biological target: T1, Muscarinic acetylcholine receptor M2 (Rattus norvegicus); remark: listed apart in the source

SMILES	FE (Cavia porcellus [1])	FE (Cavia porcellus [2])	FE (Rattus norvegicus [3])	EC50 (Cavia porcellus [7])	EC50 (Cavia porcellus [8])	K app [12]	K app [13]	Log EC50 (Rattus norvegicus [9])	further results
CC1OCC2(CN3CCC2CC3)O1 (centres undefined) [listing 1 of 2 here]	0.8	0.8	0.7	–	–	–	–	–	pEC50 (Cavia porcellus [4]): 4.08; Log EC50 [5]: -4.83; pEC50 (Cavia porcellus [6]): 5.20
C[C@@H]1OCC2(CN3CCC2CC3)O1.C[C@H]1OCC2(CN3CCC2CC3)O1 (some centres undefined) [listing 1 of 2 here]	0.8	0.8	0.7	3.31 µM	21.9 µM	–	–	–	pEC50 (Rattus norvegicus [9]): 5.24
CC1OCC2(CN3CCC2CC3)O1 (centres undefined) [listing 2 of 2 here]	–	–	–	–	–	–	–	–	K app [10]: 13 µM; K app [11]: 6.8 µM
C[C@@H]1OCC2(CN3CCC2CC3)O1.C[C@H]1OCC2(CN3CCC2CC3)O1 (some centres undefined) [listing 2 of 2 here]	–	–	–	–	–	5.9 µM	8.4 µM	–	–
CC1OCC2(CN3CCC2CC3)O1 (single isomer, unassigned) [listing 1 of 2 here]	–	–	–	–	–	–	–	< -4	pEC50 (Cavia porcellus [6]): < 3.50
CC1OCC2(CN3CCC2CC3)O1 (single isomer, unassigned) [listing 2 of 2 here]	–	–	–	–	–	66 µM	92 µM	–	–
C[C@@H]1OCC2(CN3CCC2CC3)O1 (stereo in doubt; 1A1) [listing 1 of 2 here]	–	–	–	–	–	–	–	< -4	–
C[C@@H]1OCC2(CN3CCC2CC3)O1 (stereo in doubt; 1A1) [listing 2 of 2 here]	–	–	–	–	–	55 µM	64 µM	–	–
C[C@H]1OCC2(CN3CCC2CC3)O1 (stereo in doubt; 1B1)	0.8	0.8	0.8	2.19 µM	14.8 µM	2.7 µM	2.2 µM	-5.25	–
C[C@@H]1OCC2(CN3CCC2CC3)O1 (stereo in doubt; 1B2) [listing 1 of 2 here]	0.7	0.2	0.7	20 µM	100 µM	–	–	-4.56	–
C[C@@H]1OCC2(CN3CCC2CC3)O1 (stereo in doubt; 1B2) [listing 2 of 2 here]	–	–	–	–	–	4.1 µM	8.5 µM	–	–
C[N+](C)(C)CCOC(N)=O.[Cl-] [CARBACHOL]	1	1	–	0.102 µM	0.209 µM	45 µM	1.9 µM	–	–
C[C@@H]1O[C@H](C[N+](C)(C)C)C[C@H]1O [MUSCARINE]	–	–	1.1	–	–	28 µM	2.3 µM	–	pEC50 (Rattus norvegicus [9]): 6.77
